# Reference: PubChem BioAssay
# The source made the active and inactive calls.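 Rule for the calls, unless noted: active = viability at or below 30% in both replicate assays; inconclusive = viability at or below 30% in just one of the two assays; inactive = the rest.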
# Assays:
# [1] = Her2 expression decrease, cell viability multiplex – SKBR3 breast tumor cells, AlphaScreen, ATP viability, primary screen (AID 461;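 active = Her2 level under about 52% in both replicate screens, with viability over 70% of control, limit read from the data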;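 for Her2 level: lower value means less Her2 protein in the cells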;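 for viability: percent of carrier control wells set as 100% viability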); settings: SKBR3 Her2 protein level, 18-24 h, measured here: SKBR3 viability, ATP luminescence, at 10 µM
# [2] = biological target: Receptor tyrosine-protein kinase erbB-2 (Homo sapiens) (UniProt P04626); assay: as above; settings: 18-24 h, at 10 µM, stronger effect = lower value
# Receptor tyrosine-protein kinase erbB-2 (Homo sapiens), sequence (P04626 whole entry, looked up): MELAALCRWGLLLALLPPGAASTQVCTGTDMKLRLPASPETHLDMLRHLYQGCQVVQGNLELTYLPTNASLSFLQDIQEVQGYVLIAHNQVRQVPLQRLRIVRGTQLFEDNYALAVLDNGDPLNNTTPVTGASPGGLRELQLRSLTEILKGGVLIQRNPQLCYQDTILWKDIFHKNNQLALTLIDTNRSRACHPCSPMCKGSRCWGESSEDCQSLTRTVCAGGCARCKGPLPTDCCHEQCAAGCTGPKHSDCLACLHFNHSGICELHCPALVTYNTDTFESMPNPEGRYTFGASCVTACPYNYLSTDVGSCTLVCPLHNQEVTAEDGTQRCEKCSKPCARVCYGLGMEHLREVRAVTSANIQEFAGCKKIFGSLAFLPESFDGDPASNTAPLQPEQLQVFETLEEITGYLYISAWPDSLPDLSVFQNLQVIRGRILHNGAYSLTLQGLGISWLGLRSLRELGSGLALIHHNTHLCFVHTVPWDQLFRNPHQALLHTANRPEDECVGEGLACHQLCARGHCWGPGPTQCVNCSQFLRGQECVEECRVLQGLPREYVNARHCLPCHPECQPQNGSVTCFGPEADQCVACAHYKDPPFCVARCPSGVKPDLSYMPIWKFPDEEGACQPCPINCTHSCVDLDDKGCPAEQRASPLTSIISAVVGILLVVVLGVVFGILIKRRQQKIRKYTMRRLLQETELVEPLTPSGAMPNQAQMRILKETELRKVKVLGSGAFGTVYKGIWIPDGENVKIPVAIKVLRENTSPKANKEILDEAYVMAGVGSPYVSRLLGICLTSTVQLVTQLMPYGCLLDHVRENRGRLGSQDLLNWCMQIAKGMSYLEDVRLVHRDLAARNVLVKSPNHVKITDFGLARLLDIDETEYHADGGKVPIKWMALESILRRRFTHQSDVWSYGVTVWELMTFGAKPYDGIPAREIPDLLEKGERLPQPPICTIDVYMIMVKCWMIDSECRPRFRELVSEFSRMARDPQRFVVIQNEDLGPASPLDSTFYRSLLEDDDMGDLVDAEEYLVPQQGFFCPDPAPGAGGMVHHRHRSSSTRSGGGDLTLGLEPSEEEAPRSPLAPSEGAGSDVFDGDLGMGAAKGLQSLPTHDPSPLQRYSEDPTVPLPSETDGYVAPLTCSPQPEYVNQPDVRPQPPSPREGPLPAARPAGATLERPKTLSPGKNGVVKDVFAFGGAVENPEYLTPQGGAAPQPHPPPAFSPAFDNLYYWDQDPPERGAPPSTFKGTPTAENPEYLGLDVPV
# [3] = reduced viability of SK-BR-3 breast cancer cells – cell-based, 24 h, human, pilot screen (AID 572;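 active = viability at or below 10% of carrier control in both of two separate runs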;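 note: compound exposure lasted between 18 and 24 h rather than exactly 24 h; 100% = carrier-treated control wells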); settings: SK-BR-3 viability, CellTiter-Glo luminescence, at 10 µM, stronger effect = lower value
# [4] = HUVEC growth inhibition – cell-based, human, primary screen (AID 575); settings: HUVEC proliferation, CellTiter-Glo luminescence, 72 h; at 10 µM; stronger effect = lower value;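 note: 100% = median of untreated cell wells with 0.1% DMSO on each plate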
# Method in brief: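 Timing: 72 h treatment at 37 °C; material: HUVEC primary cells; technique: CellTiter-Glo luminescence measuring cellular ATP; controls: vehicle and MePR control wells; measure: percent of median DMSO-control luminescence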
# [5] = H69AR cell proliferation blockers – human, duplicate replicates, primary screen (AID 580;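 active = viability at or under a set limit in both replicates, limit being median viability minus 3 SD, cut at about 48% in these data, passing the limit was not always enough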;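 note: 100% = mean luminescence of untreated wells and 0% = no signal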); settings: H69AR lung tumor cells viability, ATP luminescence, 72 h; at 10 µM; stronger effect = lower value
# [6] = MRP1 drug-resistance reversers in H69AR cells – cell-based, doxorubicin co-treatment, pilot screen (AID 601;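 active = viability loss from added drug above about 55%, and viability with drug at most 40%, in both replicates, limit read from the data, passing the limit was not always enough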); settings: CellTiter-Glo, 72 h, at 10 µM; for differential viability (reversal): stronger effect = higher value
# [7] = yeast transport mutant growth inhibition pilot in 384-well plates, post-Golgi transport modulator project (AID 636; in the data active = inhibition above about 31%); settings: absorbance 615 nm, about 18 h, stronger effect = higher value
# [8] = growth suppression of yeast trafficking mutant, preliminary HTS, modulators of trafficking downstream of Golgi apparatus project, 1536-format plate, OD 615 nm (AID 637; in the data active = inhibition above about 30%); settings: yeast transport mutant growth, absorbance 615 nm, 18 h; stronger effect = higher value
# [9] = H69AR cells + 2 uM doxorubicin, measured here: viability with 2 uM doxorubicin, stronger effect = lower value
# [10] = H69AR cells, compound alone cytotoxicity
Structure (SMILES),viability [1],Her2 level [2],viability [3],viability [4],viability [5],differential viability (reversal) ([6]; H69AR cells + 2 uM doxorubicin),"viability [6, 9]","viability [6, 10]",inhibition [7],inhibition [8]
Cc1nn(-c2ccccc2)c2c1C(=O)NC(=O)C(C)(C)C2,96.5%,88.5% (inactive),96.5% (inactive),105% (inactive),97.3% (inactive),16.2% (inactive),81.1%,97.3%,-4.08% (inactive),-1.27% (inactive)
CCOc1cc(NC(=O)c2ccccn2)c(OCC)cc1NC(=O)CC(C)C,74%,102% (inactive),74% (inactive),63.1% (inactive),89% (inactive),-6.29% (inactive),95.2%,89%,1.2% (inactive),-6.23% (inactive)
CC1CN(c2nc3ccccc3nc2C(C#N)C(=O)OC2CCCCC2)CC(C)O1 (stereo not given),94%,97% (inactive),94% (inactive),78.7% (inactive),96.1% (inactive),12.6% (inactive),83.5%,96.1%,-5.07% (inactive),2.54% (inactive)
CC(=O)NCc1ccc(C(=O)CSc2nnc(-c3ccncc3)n2Cc2ccccc2)o1,99.5%,92.5% (inactive),99.5% (inactive),97% (inactive),97.1% (inactive),9.33% (inactive),87.8%,97.1%,-5% (inactive),10.3% (inactive)
CCOc1ccc(C(CC(=O)O)NC(=O)c2ccco2)cc1OC (stereo not given),102%,102% (inactive),102% (inactive),104% (inactive),94.2% (inactive),1.89% (inactive),92.3%,94.2%,-6.76% (inactive),-1.33% (inactive)
Cn1c(CN2CCOCC2)nnc1SCC(=O)NCCc1ccccc1,104%,83% (inactive),104% (inactive),73.6% (inactive),91.8% (inactive),11.4% (inactive),80.4%,91.8%,-2.08% (inactive),-2.86% (inactive)
CCOC(=O)c1cccc(NC(=O)CSc2nc3cccnc3n2C)c1,86.5%,94.5% (inactive),86.5% (inactive),71.4% (inactive),93.2% (inactive),-1.5% (inactive),94.7%,93.2%,-5.14% (inactive),1.8% (inactive)
COc1ccc(N2CCN(C(=O)CSc3ccccc3N)CC2)cc1,85.5%,88% (inactive),85.5% (inactive),88.2% (inactive),94.9% (inactive),-2.63% (inactive),97.5%,94.9%,0% (inactive),-0.55% (inactive)
COC(=O)c1[nH]c2ccccc2c1NS(=O)(=O)c1ccc(OC)cc1OC,88.5%,82% (inactive),88.5% (inactive),96.8% (inactive),84% (inactive),-15.4% (inactive),99.4%,84%,-5.26% (inactive),-3.82% (inactive)
CCOC(=O)c1cc(-c2nnc(-c3ccc(Oc4ccccc4)cc3)o2)c(C)nc1C,85%,88% (inactive),85% (inactive),80.5% (inactive),102% (inactive),16.7% (inactive),85.7%,102%,-1.6% (inactive),-0.16% (inactive)
CCOC(=O)c1c(C)n(C)c2ccc(O)c(S(=O)(=O)c3ccccc3)c12,91.5%,80.5% (inactive),91.5% (inactive),103% (inactive),87.9% (inactive),-1.07% (inactive),88.9%,87.9%,-6.4% (inactive),-1.31% (inactive)
COC(=O)c1nc(N)sc1-c1ccccc1,96%,93% (inactive),96% (inactive),95.1% (inactive),93.3% (inactive),13.3% (inactive),80%,93.3%,-6.13% (inactive),1.43% (inactive)
CCOC(=O)CCC(=O)Nc1ccc(S(=O)(=O)N2CCCC2)cc1,94.5%,102% (inactive),94.5% (inactive),105% (inactive),102% (inactive),5.38% (inactive),96.3%,102%,-3.68% (inactive),-4.6% (inactive)
O=C(O)CCn1c(SCc2ccccc2)nc2ccccc21,116%,107% (inactive),116% (inactive),112% (inactive),89.3% (inactive),12.2% (inactive),77%,89.3%,-5.73% (inactive),5.65% (inactive)
c1ccc(-c2csc(N3CCCCCC3)n2)cc1,91.5%,104% (inactive),91.5% (inactive),104% (inactive),100% (inactive),14.9% (inactive),85.6%,100%,-0.27% (inactive),-4.35% (inactive)
CCOc1ccc(NC(=O)CN2CCN(CC(=O)c3ccc(OCC)cc3)CC2)cc1,95%,89% (inactive),95% (inactive),77.8% (inactive),89.3% (inactive),1.23% (inactive),88.1%,89.3%,-4.87% (inactive),-2.83% (inactive)
CCn1ncc(C2=NOC(C(=O)N3CCC(C(N)=O)CC3)C2)c1C (stereo not given),104%,106% (inactive),104% (inactive),98.6% (inactive),101% (inactive),-2.31% (inactive),103%,101%,-1.05% (inactive),15.2% (inactive)
O=C1CSC(c2cn(-c3ccccc3)nc2-c2cccs2)N1CC1CCCO1 (stereo not given),102%,90% (inactive),102% (inactive),71.9% (inactive),95.7% (inactive),-0.73% (inactive),96.4%,95.7%,-2.11% (inactive),2.58% (inactive)
C/C(CC(O)(/C=N/O)c1ccccc1)=N\O (stereo not given),86%,91.5% (inactive),86% (inactive),107% (inactive),94% (inactive),2.94% (inactive),91.1%,94%,-0.26% (inactive),3.77% (inactive)
CCOC(=O)Cn1nnnc1CN(Cc1ccc(OC)cc1)Cc1cc2cc(C)cc(C)c2[nH]c1=O,95%,105% (inactive),95% (inactive),87.3% (inactive),89.4% (inactive),15.2% (inactive),74.2%,89.4%,-1.32% (inactive),-0.55% (inactive)
CC(C)CCNC(=O)C(c1ccco1)N(CC1CCCO1)C(=O)Cn1nnc2ccccc21 (stereo not given),100%,100% (inactive),100% (inactive),101% (inactive),94.4% (inactive),1.64% (inactive),92.8%,94.4%,-0.67% (inactive),-0.16% (inactive)
CSC(=O)CC(=O)NC(=O)c1ccccc1,102%,97% (inactive),102% (inactive),108% (inactive),97.9% (inactive),-5.79% (inactive),104%,97.9%,-1.05% (inactive),5.74% (inactive)
O=S(CC(O)COCc1ccc(Cl)cc1)c1ccccn1 (stereo not given),100%,90.5% (inactive),100% (inactive),111% (inactive),93% (inactive),1.46% (inactive),91.5%,93%,-1.95% (inactive),-3.93% (inactive)
Cc1ccc2[nH]c(=O)c(C(c3nnnn3CCc3ccccc3)N3CCOCC3)cc2c1 (stereo not given),86%,87.5% (inactive),86% (inactive),76.9% (inactive),100% (inactive),12.1% (inactive),87.8%,100%,-5.95% (inactive),-0.49% (inactive)
Cc1ccc(CNC(=O)C2CCN(S(=O)(=O)c3cccs3)CC2)o1,138%,87% (inactive),138% (inactive),89.5% (inactive),81% (inactive),6.39% (inactive),74.6%,81%,-4.68% (inactive),4.76% (inactive)
Nc1nonc1-c1noc(-c2ccccc2Br)n1,112%,76.5% (inactive),112% (inactive),54.7% (inactive),95.1% (inactive),3.17% (inactive),92%,95.1%,-6.62% (inactive),5.67% (inactive)
COc1ccccc1NS(=O)(=O)c1ccc(OC)c(OC)c1,86%,85% (inactive),86% (inactive),91.6% (inactive),99.8% (inactive),-3.15% (inactive),103%,99.8%,-6.62% (inactive),6.56% (inactive)
Cn1c(SCc2ccccc2)nnc1C1CCCNC1 (stereo not given),112%,106% (inactive),112% (inactive),103% (inactive),90.8% (inactive),-4.07% (inactive),94.8%,90.8%,0% (inactive),0.17% (inactive)
